Source: ChEMBL document CHEMBL3627702, “Navigating CYP1A Induction and Arylhydrocarbon Receptor Agonism in Drug Discovery. A Case History with S1P1 Agonists” (J Med Chem, 2015)
One block for each compound: values may come before it.

Key:
[1] = Oral bioavailability in CD rat at 3 mg/kg; type: ADME, organism-based; conditions: in vivo
Method in brief: (§1)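 Male CD rats cannulated in the femoral and jugular veins, n = 3, crossover design. Day 1: 1 h iv infusion at 1 mg/kg (0.2 mg/mL in ≤5% DMSO/≥95% 10% Kleptose in saline, 5 mL/kg/h). Day 2: oral gavage at 3 mg/kg (0.6 mg/mL in 1% methylcellulose, 5 mL/kg). Blood assayed by LC–MS/MS after acetonitrile precipitation.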

[2] = Half life in CD rat at 1 mg/kg, iv; type: ADME, organism-based; conditions: in vivo
Method in brief: (§2)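 Male CD rats carried femoral vein (dosing) and jugular vein (sampling) cannulae and recovered at least 2 days. They received a 1 h iv infusion at 5 mL kg−1 h−1, target 1 mg/kg, at 0.2 mg/mL in DMSO/10% Kleptose in saline (≤5%:≥95%). pH was adjusted to 8.0 if needed and the solution filtered. Definitive studies used n = 3 in crossover; others used single animals.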

[3] = Volume of distribution at steady state in CD rat at 1 mg/kg, iv; type: ADME, organism-based; conditions: in vivo, read-out: Vdss; method in brief: as §1
[4] = Blood clearance in CD rat at 1 mg/kg, iv; type: ADME, organism-based; method in brief: as §2
[5] = Lipophilicity, log D of the compound at pH 7.4; type: physicochemical; conditions: buffer
[6] = biological target: Sphingosine 1-phosphate receptor 3 (Homo sapiens, UniProt Q99500); assay: Agonist activity at S1P3 receptor (unknown origin) expressed in RBL membranes assessed as GTPgammaS binding after 3 hrs; type: functional, cell membranes
Sequence of Sphingosine 1-phosphate receptor 3 (Q99500 whole entry): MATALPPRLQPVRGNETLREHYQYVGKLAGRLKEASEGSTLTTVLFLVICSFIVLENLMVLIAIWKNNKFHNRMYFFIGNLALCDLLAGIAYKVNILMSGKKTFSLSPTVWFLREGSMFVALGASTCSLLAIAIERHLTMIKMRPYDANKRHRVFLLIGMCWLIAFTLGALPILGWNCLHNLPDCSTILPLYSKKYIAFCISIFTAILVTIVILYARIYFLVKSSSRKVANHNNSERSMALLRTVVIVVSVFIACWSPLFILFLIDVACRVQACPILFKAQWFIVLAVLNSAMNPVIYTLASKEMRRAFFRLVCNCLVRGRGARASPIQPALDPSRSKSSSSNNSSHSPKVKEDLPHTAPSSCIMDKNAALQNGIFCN
Method in brief: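 Membranes from S1P3-expressing RBL cells were sucrose-gradient purified, used at 0.44 μg/well and coupled to WGA-coated SPA beads. Buffer was 20 mM HEPES, 10 mM MgCl2, 100 mM NaCl, pH 7.4, with 2 μg/well saponin. Precoupling was 30 min on ice. GDP was present at 5 μM final.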

[7] = biological target: Sphingosine 1-phosphate receptor 1 (Homo sapiens, UniProt P21453); assay: Agonist activity at S1P1 receptor (unknown origin) expressed in CHO-K1 cells assessed as beta-arrestin recruitment after 60 mins by chemiluminescence assay; type: cell-based; conditions: in the assay text read “after 90 mins” for “after 60 mins”
Sequence of Sphingosine 1-phosphate receptor 1 (P21453 whole entry, the tested form may be a part): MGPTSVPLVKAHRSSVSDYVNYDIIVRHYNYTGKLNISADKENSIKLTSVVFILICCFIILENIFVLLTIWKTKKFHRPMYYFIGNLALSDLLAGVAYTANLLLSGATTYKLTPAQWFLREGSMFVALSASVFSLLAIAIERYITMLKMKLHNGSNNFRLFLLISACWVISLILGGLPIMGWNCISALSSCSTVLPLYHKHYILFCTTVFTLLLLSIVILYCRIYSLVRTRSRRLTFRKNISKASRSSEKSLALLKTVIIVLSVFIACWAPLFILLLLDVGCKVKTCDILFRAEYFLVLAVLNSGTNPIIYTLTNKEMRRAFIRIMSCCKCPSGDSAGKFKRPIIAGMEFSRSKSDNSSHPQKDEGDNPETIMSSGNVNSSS
Method in brief: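 PathHunter CHO-K1 cells stably express S1P1 and β-arrestin 2 fused to complementing β-galactosidase fragments. Cells in pH 7.4 HEPES/NaHCO3 buffer with 0.1% pluronic and 0.1% BSA were added to DMSO compound plates at 1 × 10^4 cells/well. Incubation was 90 min at 37 °C/5% CO2, then 15 min at room temperature. Galacton Star/Emerald II detection mix was added for 60 min at room temperature, and luminescence was read.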

[8] = system: CYP1A1; assay: Induction of CYP1A1 mRNA expression in Sprague-Dawley rat hepatic microsomes at 30 mg/kg, po QD for 4 days relative to control; type: ADME, organism-based, Liver; conditions: read-out: FC
Method in brief: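 Male CD rats (226–325 g, n = 3) were dosed by oral gavage once daily for 4 days as a 1% w/v aqueous methylcellulose suspension (3–6 mg/mL, 5 mL/kg). At the end of the study, a left lateral liver lobe section was placed in RNALater and homogenised in TRIzol. RNA was purified, DNase-treated and converted to cDNA, and Cyp1a1 was read on low-density TaqMan arrays.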

[9] = Dissociation constant, pKa of the compound; type: physicochemical
[10] = system: CYP1A2; assay: Induction of CYP1A2 mRNA expression in Sprague-Dawley rat hepatic microsomes at 30 mg/kg, po QD for 4 days relative to control; type: ADME, organism-based, Liver; conditions: read-out: FC
[11] = Cmax in Sprague-Dawley rat at 30 mg/kg, po QD measured on day 1; type: ADME, organism-based; set-up: dose 30 mg/kg, route oral; conditions: in vivo
Method in brief: (§3)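 Male CD rats (226−325 g), n = 3, given the compound once daily by oral gavage for 4 days. Vehicle was 1% (w/v) methylcellulose aq suspension at 3−6 mg/mL, dosed at 5 mL/kg (target 15−30 mg/kg). Tail vein blood was taken on days 1 and 4 up to 24 h postdose. Blood was diluted 1:1 with water, extracted by acetonitrile protein precipitation and analysed by LC−MS/MS against calibration standards in diluted blood.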

[12] = Cmax in Sprague-Dawley rat at 30 mg/kg, po QD measured on day 4; type: ADME, organism-based; set-up: dose 30 mg/kg, route oral; conditions: in vivo; method in brief: as §3
[13] = AUC in Sprague-Dawley rat at 30 mg/kg, po QD measured on day 1; type: ADME, organism-based; conditions: in vivo; method in brief: as §3
[14] = AUC in Sprague-Dawley rat at 30 mg/kg, po QD measured on day 4; type: ADME, organism-based; conditions: in vivo; method in brief: as §3
[15] = system: Rattus norvegicus; assay: Dose normalized AUC in Sprague-Dawley rat at 30 mg/kg, po QD measured on day 1; type: ADME, organism-based; conditions: in vivo; method in brief: as §3
[16] = system: Rattus norvegicus; assay: Dose normalized AUC in Sprague-Dawley rat at 30 mg/kg, po QD measured on day 4; type: ADME, organism-based; conditions: in vivo; method in brief: as §3
[17] = Intrinsic clearance in dog hepatocytes by LC-MS/MS analysis; conditions: read-out: CLH
[18] = Intrinsic clearance in rat hepatocytes by LC-MS/MS analysis; conditions: read-out: CLH
[19] = Intrinsic clearance in human hepatocytes by LC-MS/MS analysis; conditions: read-out: CLH
[20] = biological target: T1, CYP1A2 (Homo sapiens, UniProt P05177); assay: Induction of CYP1A2-mediated 7-ethoxyresorufin O-deethylase activity in human hepatocytes at 5 uM after 10 mins by fluorescence assay relative to control; type: ADME, cell-based, Hepatocyte; conditions: probe 7-ethoxyresorufin, read-out: FC
T1 sequence (P05177 whole entry): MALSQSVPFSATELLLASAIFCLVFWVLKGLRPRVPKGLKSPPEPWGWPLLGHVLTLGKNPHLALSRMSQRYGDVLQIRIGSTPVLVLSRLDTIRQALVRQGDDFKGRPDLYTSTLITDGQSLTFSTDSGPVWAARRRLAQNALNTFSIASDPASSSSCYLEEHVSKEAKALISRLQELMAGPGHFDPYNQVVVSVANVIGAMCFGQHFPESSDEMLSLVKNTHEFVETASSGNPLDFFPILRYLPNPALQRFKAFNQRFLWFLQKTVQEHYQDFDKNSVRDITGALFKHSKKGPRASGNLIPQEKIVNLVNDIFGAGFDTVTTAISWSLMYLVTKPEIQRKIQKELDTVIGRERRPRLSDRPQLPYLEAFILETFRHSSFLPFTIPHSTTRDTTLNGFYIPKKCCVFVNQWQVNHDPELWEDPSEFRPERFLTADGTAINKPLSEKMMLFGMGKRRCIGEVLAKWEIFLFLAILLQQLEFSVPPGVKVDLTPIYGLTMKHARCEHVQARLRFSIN
Method in brief: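 Human hepatocytes were treated for 48 h (re-dosed at 24 h), washed, then incubated with 0.5 μM ethoxyresorufin in serum-free medium for 10 min at 37 °C. Resorufin fluorescence read at Ex 530/Em 590 nm. Rate in fluorescence units/min expressed as fold over solvent control.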

[21] = system: CYP1A2; assay: Induction of CYP1A2 mRNA expression in human hepatocytes at 10 uM relative to control; type: ADME, cell-based, Hepatocyte; conditions: read-out: FC
[22] = system: CYP1A2; assay: Induction of CYP1A2 mRNA expression in rat hepatic microsomes at 30 mg/kg, po QD for 7 days relative to control; type: ADME, organism-based, Liver; conditions: read-out: FC
Method in brief: (§4)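 Male rats dosed orally once daily for 7 days. Hepatic mRNA measured by Taqman and expressed as fold induction versus control animals.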

[23] = system: CYP1A1; assay: Induction of CYP1A1 mRNA expression in rat hepatic microsomes at 30 mg/kg, po QD for 7 days relative to control; type: ADME, organism-based, Liver; conditions: read-out: FC; method in brief: as §4
[24] = system: CYP1A2; assay: (§5) Induction of CYP1A2 mRNA expression in rat hepatocytes at 10 uM by Taqman analysis relative to control; type: ADME, cell-based, Hepatocyte; conditions: read-out: FC
[25] = system: CYP1A1; assay: Induction of CYP1A1 mRNA expression in rat hepatocytes at 10 uM by Taqman analysis relative to control; type: ADME, cell-based, Hepatocyte; conditions: read-out: FC
[26] = system: Rattus norvegicus; assay: Induction of CYP1A2 gene expression in rat hepatic microsomes at 30 to 300 mg/kg, po QD for 7 days; type: ADME, organism-based, Liver; conditions: 168 h
Method in brief: (§6)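 Rats dosed orally once daily for 7 days at 30–300 mg/kg/day, depending on compound. Hepatic AhR-panel gene mRNA (Cyp1a, Nqo1, Ephx1) measured and expressed as fold induction versus control animals.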

[27] = system: CYP1A1; assay: Induction of CYP1A1 gene expression in rat hepatic microsomes at 30 to 300 mg/kg, po QD for 7 days; type: ADME, organism-based, Liver; conditions: read-out: FC
Method in brief: (§7)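 Rats received oral doses daily for 7 days: 30 and 100 mg/kg, or 30, 100 and 300 mg/kg, depending on compound. Hepatic CYP1A1 mRNA was expressed as fold induction versus control animals.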

[28] = system: Rattus norvegicus; assay: Induction of Nqo1 gene expression in rat hepatic microsomes at 30 to 300 mg/kg, po QD for 7 days; type: organism-based, Liver; conditions: 168 h; method in brief: as §6
[29] = system: Rattus norvegicus; assay: Induction of Ephx1 gene expression in rat hepatic microsomes at 30 to 300 mg/kg, po QD for 7 days; type: organism-based, Liver; conditions: 168 h; method in brief: as §6
[30] = system: Rattus norvegicus; assay: Induction of CYP1A2 gene expression in po dosed rat hepatic microsomes administered po QD for 7 days; type: ADME, organism-based, Liver; conditions: 168 h; method in brief: as §6
[31] = system: Rattus norvegicus; assay: Induction of CYP1A1 gene expression in po dosed rat hepatic microsomes administered po QD for 7 days; type: ADME, organism-based, Liver; conditions: 168 h; method in brief: as §7
[32] = system: Rattus norvegicus; assay: Induction of Nqo1 gene expression in po dosed rat hepatic microsomes administered po QD for 7 days; type: organism-based, Liver; conditions: 168 h; method in brief: as §6
[33] = system: Rattus norvegicus; assay: Induction of Ephx1 gene expression in po dosed rat hepatic microsomes administered po QD for 7 days; type: organism-based, Liver; conditions: 168 h; method in brief: as §6
[34] = system: CYP1A2; assay: Induction of CYP1A2 mRNA expression in rat hepatic microsomes at 20 mg/kg, po QD for 4 days relative to control; type: ADME, organism-based, Liver; conditions: hepatic microsomes, read-out: FC
Method in brief: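 Male CD rats (226–325 g), n = 3, given test compound by oral gavage once daily for 4 days. Vehicle was 1% w/v methylcellulose aqueous suspension (3–6 mg/mL, 5 mL/kg); target dose 15–30 mg/kg. Liver from the left lateral lobe was put in RNALater, then TRIzol extraction and cDNA conversion; Cyp1a analysed on low-density arrays.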

[35] = system: CYP1A1; assay: Induction of CYP1A1 mRNA expression in rat hepatic microsomes at 20 mg/kg, po QD for 4 days relative to control; type: ADME, organism-based, Liver; conditions: hepatic microsomes, read-out: FC
Method in brief: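 Male CD rats, n = 3, received the compound once daily by oral gavage for 4 days in 1% methylcellulose suspension at 5 mL/kg. At necropsy a left lateral liver lobe section was stored in RNALater on ice. Tissue was TRIzol-homogenized, RNA purified, DNased and converted to cDNA. Cyp1a1 was read on low density arrays and expressed relative to control.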

[36] = system: Hepatocyte; assay: as §5; type: ADME, cell-based; conditions: 10 µM

- bioavailability [1]: 56%
- half-life [2]: 1.7 h
- Vd [3]: 6.6 L/kg
- clearance [4]: 53 mL/min/kg
- logD [5]: 2.16
- EC50 [6]: > 31600 nM
- EC50 [7]: 7.94 nM
- fold induction at 96 h [8]: 62
- pKa [9]: 7.7
- fold induction at 96 h [10]: 4.6
- Cmax [11]: 720 ng/mL
- Cmax [12]: 710 ng/mL
- AUC [13]: 7310 ng·h/mL
- AUC [14]: 7000 ng·h/mL
- AUC/dose [15]: 15 kg·min/L
- AUC/dose [16]: 15 kg·min/L
- CLint scaled [17]: 7.1 mL/min/kg
- CLint scaled [18]: 2.1 mL/min/kg
- CLint scaled [19]: < 0.85 mL/min/kg
Structure (SMILES): Cc1c(-c2noc(-c3ccc(OC(C)C)c(C#N)c3)n2)ccc2c1CCN(C[C@@H](O)CO)C2

- fold induction at 10 min, 5 µM [20]: 1.1
- fold induction at 10 µM [21]: 0.6
- fold induction at 168 h [22]: 8
- fold induction at 168 h [23]: 75
- fold induction at 10 µM [24]: 3
- fold induction at 10 µM [25]: 5
- fold induction at 168 h [27]: 10000
- Activity [30]: Dose-dependent effect
- Activity [31]: Dose-dependent effect
- Activity [32]: Dose-dependent effect
- Activity [33]: Dose-dependent effect
Structure (SMILES): CC(C)Oc1ccc(-c2nc(-c3cccc4c3OCCN(CCCC(=O)O)C4)no2)cc1Cl
- Activity [26]: Toxic
- Activity [28]: Toxic
- Activity [29]: Toxic

- fold induction at 96 h [34]: 2
- fold induction at 96 h [35]: 2
- fold change (FC) [36]: 19
- fold induction at 10 µM [25]: 43
Structure (SMILES): CC(C)Oc1ncc(-c2nc(-c3cccc4c3OCCNC4CCCC(=O)O)no2)cc1Cl (stereo in doubt; 6)
